The source of these data is PubChem BioAssay AID1753 (Vanderbilt High Throughput Screening Facility, 2009).

Each structure is given as a SMILES string. Records with an inconclusive call do not appear. The source made the active and inactive calls.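 How the source made its calls: active means a converged dose-response curve, firm or less certain, in at least 2 of 3 replicates; inactive means the rest, inconclusive results apart.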

The experiment has as its system native HEK293 thallium flux, FluoZin2 fluorescence, ouabain. Nature of the experiment: parental HEK Tl+ uptake potency, primary conditions – HEK cells, counterscreen, counter-screen for KCC2 modulator project, dose response (AID 1753). An outline of the steps: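 System – native untransfected HEK cells, thallium flux counterscreen with ouabain · Buffer or medium – HBSS, 20 mM HEPES, 0.2 mM ouabain · Probe or stimulus – thallium stimulus · Incubation – 10–20 s post-thallium window · Detection – kinetic FluoZin2 fluorescence (dye loaded at 0.5 µM), 1 Hz reads · Benchmarks – bumetanide 2 mM positive control · Replication – triplicate, each replicate curve fitted separately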
In general terms: Counterscreens check selectivity or assay interference.

Turning to `Cc1onc(-c2ccccc2Cl)c1C(=O)NC(=S)Nc1ccc(C(C)C)cc1`, the EC50 is 0.178 µM.

As for `Cc1nn(-c2ccccc2)c2sc(C(=O)N(Cc3ccco3)C(C)C(=O)NC(C)(C)C)cc12` (stereo not drawn), the EC50 was 10.4 µM (inactive).

For `O=C(NC(=S)Nc1ccc2c(c1)OCO2)c1ccc(Cl)cc1`, the EC50 is 0.0757 µM (inactive).

As for `CCOc1[nH]n(-c2ccccc2)c(=O)c1C=Nc1ccc(F)cc1F`, the EC50 was 1.43 µM.

On to `COC(=O)[C@@H](NC(=O)O[C@@H]1C(=O)c2ccc(OC)cc2O[C@H]1c1cccc(C(F)(F)F)c1)C(C)C`, for which the EC50 is 1.68 µM.

Turning to `CC(C)c1ccc(OCC(=O)NNC(=O)c2cnccn2)cc1`, the EC50 is 12.2 µM (inactive).

For `NC(=S)N=Nc1c(O)n(Cc2ccc(F)cc2)c2ccccc12`, the EC50 is 2.25 µM.

`NC(=S)N=Nc1c(O)n(Cc2ccccc2)c2ccccc12`: the EC50 was 0.124 µM (inactive).

On to `CCOc1cccc(C(=O)NC(=S)Nc2cccc(C)c2)c1`, for which the EC50 is 7.28 µM.

Turning to `COC(=O)c1sccc1NC(=S)OC`, the EC50 was 1.8 µM.

For `CC(=O)c1cccc(NC(=S)NC(=O)c2ccc(C)cc2)c1`, the EC50 is 0.888 µM.

As to `COc1ccc(Cn2c(=S)[nH]c3ccccc32)cc1`, the EC50 was 0.436 µM.

Turning to `Cn1nnnc1SCCNCc1ccncc1`, the EC50 is 0.021 µM (inactive).

As to `COc1ccc(-c2nnc(-c3ccc(OCC(C)C)cc3)o2)cc1`, the EC50 was 0.777 µM (inactive).

Turning to `COc1ccc(N2C(=S)N=C(Nc3cccc(C)c3)C23CCCCC3)cc1`, the EC50 was 1.92 µM.

As to `CCCC(=O)OCC[N+](C)(C)C`, the EC50 is 0.0081 µM (inactive).

Turning to `Cc1ccc(-c2n[nH]c(=S)n2/N=C/C=C\c2ccccc2[N+](=O)[O-])cc1`, the EC50 is 1.47 µM.

Turning to `O=C(NC(=S)Nc1cccc2cccnc12)c1cccs1`, the EC50 was 0.114 µM (inactive).

By EC50 is commonly meant the concentration needed to bring the measured effect to its halfway point.
